Measurements taken from the array DNA melting data of Ke et al. (doi:10.1101/2024.01.08.574731).

Key:
[1] = melting temperature; fluorescence melt of hairpins on a sequencing array, two-state fit, raised by 9.35 °C to match UV melts; conditions: sodium 0.088 M
How it was run: (§1)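 Folding enthalpy and melting temperature were estimated with bootstrapped two-state fits and combined across four replicates by inverse-variance weighting, with fitted temperatures raised by 9.35 °C to match UV melts. The data were Cy3 fluorescence of library hairpins, with annealed Cy3 and quencher oligos, on a sequenced MiSeq flow cell in 50 mM Na-HEPES pH 8.0, 25 mM NaCl, imaged in 2.5 °C steps up to 60 °C and normalised to pre-quench Cy3 and control constructs.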

[2] = folding enthalpy; higher = less favourable; fluorescence melt of hairpins on a sequencing array, two-state fit; conditions: sodium 0.088 M
How it was run: as §1

| Sequence | Tm [1] | folding enthalpy [2] |
| --- | --- | --- |
| GCAGGGGGAAACCCCCGC ((.((((....)))).)) | 61.6 °C | -14.5 kcal/mol |
| GTCACCGGAAACGACGAC (((..((....))..))) | 31.1 °C | -24.7 kcal/mol |
| GGCGCTGGAAACAGCGTC (.(((((....))))).) | 65.9 °C | -23 kcal/mol |
| GCGGAGGGAAACCCCCAC (.((.((....)).)).) | 22.4 °C | -7.96 kcal/mol |
| CGATCGGAAACGAAGTCG ((((((....)))..))) | 25.6 °C | -11.7 kcal/mol |
| GCTCCCGAAAGGGTCAGC ((((((....)))..))) | 41 °C | -13.5 kcal/mol |
| GCAAGTGCGAAAGCATGC (((..(((....)))))) | 44.5 °C | -14 kcal/mol |
| GTGACAGGAAACTGCCAC (((.(((....))).))) | 46.8 °C | -33 kcal/mol |
| GGCCACGAAAGTGGGGCC ((((((....)))..))) | 60.3 °C | -14.2 kcal/mol |
| GGAAGGGGAAACTCTTCC (((((.(....).))))) | 46.3 °C | -39.7 kcal/mol |
| GTTTGCGAAAGCACGAAC ((((((....)))..))) | 27.1 °C | -9.85 kcal/mol |
| GAAGGCGAAAGCCTTTC ((((((....))).))) | 53.7 °C | -10.6 kcal/mol |
| GCGAAATATCGC ((((....)))) | 45.2 °C | -18.6 kcal/mol |
| GATCGTGGGACGATC ((((((...)))))) | 53.8 °C | -30 kcal/mol |
| GCGGGGCGAAAGCCTTGC ((..(((....)))..)) | 58.4 °C | -18 kcal/mol |
| GGCCGTCGAAAGACTGCC (((.(((....))).))) | 56.8 °C | -42.8 kcal/mol |
| GCGTCAGGAAACTAACGC ((((.((....)).)))) | 44.7 °C | -28.1 kcal/mol |
| GTAAGCCGAAAGGCTAC (((.(((....)))))) | 47.3 °C | -11.5 kcal/mol |
| GTAGCCGAAAGGCGATAC ((((((....)))..))) | 41.3 °C | -9.43 kcal/mol |
| GATCTCCCAAGAGATC ((((((....)))))) | 53.4 °C | -34.3 kcal/mol |
| GTTTCAGGAAACTGGAAC (((.(((....))).))) | 43.3 °C | -26.4 kcal/mol |
| GCTGAGGGAAACTTCAGC (((((.(....).))))) | 48.6 °C | -32.5 kcal/mol |
| CGTACGGAAACGTCGACG ((((((....)))..))) | 37.5 °C | -12.9 kcal/mol |

| Sequence | Tm [1] | folding enthalpy [2] |
| --- | --- | --- |
| GTAGGGGGAAACCCCCAC ((.((((....)))).)) | 43.5 °C | -12.6 kcal/mol |
| GTTTCGCGAAAGCGCAAC (((.(((....))).))) | 44.7 °C | -22.8 kcal/mol |
| GATCACAGTGGTGATC ((((((....)))))) | 56.5 °C | -50 kcal/mol |
| GGCGCCGAAAGGCGAGCC ((((((....)))..))) | 57.6 °C | -11.4 kcal/mol |
| GCAAGGCGAAAGCATTGC ((((.((....)).)))) | 67.2 °C | -38.2 kcal/mol |
| GTGGTTGAAAAACCAC ((((((....)))))) | 59.7 °C | -37.8 kcal/mol |
| GATCTTACACAAGATC ((((((....)))))) | 42.7 °C | -28.2 kcal/mol |
| GGAGATGGAAACGTTTCC (((.(.(....).).))) | 32.9 °C | -16.5 kcal/mol |
| GTTTCCCGAAAGGGTAAC (((.(((....))).))) | 47.9 °C | -22.5 kcal/mol |
| GTCACAGGAAACTGTGGC (.(((((....))))).) | 52.5 °C | -32.8 kcal/mol |
| GGATTAGGAAACTAATTC (.(((((....))))).) | 33.9 °C | -25.2 kcal/mol |
| GTTATTCCGAAAGGAAAC (((..(((....)))))) | 21.5 °C | -7.61 kcal/mol |
| GACTGCGAAAGCAATGTC ((((((....)))..))) | 44.3 °C | -14.9 kcal/mol |
| GACTCCGAAAGGACCGTC ((((((....)))..))) | 29.7 °C | -13.8 kcal/mol |
| GTCTGGGGAAACCCGGAC (((.(((....))).))) | 55.5 °C | -39.6 kcal/mol |
| GGGAGGACGAAAGTCCCC (((..(((....)))))) | 53.1 °C | -11.6 kcal/mol |
| GATGACGGAAACGCCATC ((((.((....)).)))) | 48.3 °C | -32.3 kcal/mol |
| GCATAGCGAAAGCGTTGC (((..((....))..))) | 56.8 °C | -27.1 kcal/mol |
| GTGCCCGAAAGGGACCAC ((((((....)))..))) | 49.5 °C | -11.3 kcal/mol |
| GGCGACGAAAGTCGGGCC ((((((....)))..))) | 53.3 °C | -11 kcal/mol |
| GGGCGAGGAAACTTGCCC ((((.((....)).)))) | 59.1 °C | -45.6 kcal/mol |
| GTCCTCGGAAACGAGGGC (.(((((....))))).) | 62.3 °C | -30.3 kcal/mol |
| GCTTCTGGAAACAAAAGC ((((.((....)).)))) | 28.8 °C | -13.1 kcal/mol |

| Sequence | Tm [1] | folding enthalpy [2] |
| --- | --- | --- |
| GGCACGACGAAAGTCGCC (((..(((....)))))) | 38.4 °C | -8.64 kcal/mol |
| GATCCATGATGGATC ((((((...)))))) | 49.6 °C | -34.2 kcal/mol |
| GCCACAGGAAACTGTAGC ((.((((....)))).)) | 39.4 °C | -24.3 kcal/mol |
| GACAACGGAAACATTGTC (((((.(....).))))) | 34.6 °C | -26.3 kcal/mol |
| GCCCTAACGAAAGTTGGC (((..(((....)))))) | 38.5 °C | -20.7 kcal/mol |
| GCGAGGCGAAAGCCCCGC (((.(((....))).))) | 68.5 °C | -26.6 kcal/mol |
| GCTCGTACGAAAGTAAGC (((..(((....)))))) | 39.3 °C | -4.48 kcal/mol |
| CGCGGAAAAGTCCGCG ((((((....)))))) | 60.9 °C | -38.4 kcal/mol |
| GCCTCCGAAAGGATGGGC ((((((....)))..))) | 50 °C | -41.9 kcal/mol |
| GATCTGAATGCAGATC ((((((....)))))) | 47.3 °C | -30.7 kcal/mol |
| GGGAATGCGAAAGCACCC (((..(((....)))))) | 42.3 °C | -19.4 kcal/mol |
| GCTTGGCGAAAGCCACGC ((.((((....)))).)) | 58.5 °C | -19 kcal/mol |
| GGTCAGGGAAACCCGACC ((((.((....)).)))) | 50.2 °C | -32.6 kcal/mol |
| GGTCAGCCGAAAGGCACC (((..(((....)))))) | 38.3 °C | -11.4 kcal/mol |
| GATCATAGTGATGATC ((((((....)))))) | 47.3 °C | -36.5 kcal/mol |
| GTCACCGGAAACGGCGAC (((.(((....))).))) | 54.5 °C | -40.6 kcal/mol |
| GACTGCCCGAAAGGGGTC (((..(((....)))))) | 35.6 °C | -9.57 kcal/mol |
| GGCAACGAAAGTTGAGCC ((((((....)))..))) | 45.4 °C | -15.3 kcal/mol |
| GATCACTCCGGTGATC ((((((....)))))) | 56.9 °C | -37.8 kcal/mol |
| GATCATTACTATGATC ((((((....)))))) | 48.6 °C | -41.7 kcal/mol |
| GGAGGTCGAAAGACATCC (((.(((....))).))) | 57.5 °C | -38.7 kcal/mol |
| GATCCTGAAAGGATC ((((((...)))))) | 65.9 °C | -38.7 kcal/mol |
| GAGATCCCGAAAGGGCTC (((..(((....)))))) | 34.9 °C | -12 kcal/mol |

| Sequence | Tm [1] | folding enthalpy [2] |
| --- | --- | --- |
| GCAGGGCGAAAGCTTTGC (((..((....))..))) | 50.7 °C | -19.8 kcal/mol |
| GGGAGACGAAAGTCGCCC (((.(((....))).))) | 66 °C | -33 kcal/mol |
| GCCTTCCGAAAGGACGGC (((.(((....))).))) | 57.3 °C | -41.6 kcal/mol |
| GCGAAGTCGAAAGACCGC (((..(((....)))))) | 52.5 °C | -26.9 kcal/mol |
| GTAATTCCGAAAGGATAC (((..(((....)))))) | 28.2 °C | -10.6 kcal/mol |
| GAAGACGAAAGTCGTTC ((((((....))).))) | 37.9 °C | -12.3 kcal/mol |
| GCAGGGCGAAAGCACCGC ((.(.((....)).).)) | 57.7 °C | -16 kcal/mol |
| GGCACGGGAAACCGCACC ((..(((....)))..)) | 32.4 °C | -10.3 kcal/mol |
| GCTCAGCGAAAGCGGGGC ((.(.((....)).).)) | 59.9 °C | -25.5 kcal/mol |
| GCGTTCGAAAGAATCGC ((((((....))).))) | 50.2 °C | -33.5 kcal/mol |
| GCCTCGCGAAAGCCAGGC ((((.((....)).)))) | 58.2 °C | -23.5 kcal/mol |
| GCGGTGCGAAAGCCTCGC (((..((....))..))) | 59.1 °C | -22.2 kcal/mol |
| GCGCAGCGAAAGCACCGC (((..((....))..))) | 45.2 °C | -8.24 kcal/mol |
| GCATACGAAAGTAATGC ((((((....))).))) | 50.1 °C | -35.4 kcal/mol |
| GAGCACGGAAACGTACTC (((.(((....))).))) | 45.4 °C | -32.9 kcal/mol |
| GCGACTGCTCGC ((((....)))) | 50.4 °C | -16.5 kcal/mol |
| GCCTTTGGAAACAAGGGC (((.(((....))).))) | 48.9 °C | -40.2 kcal/mol |
| GACTGAGGAAACTCAGTC (((((((....))))))) | 61.5 °C | -34.8 kcal/mol |
| GGCCGACGAAAGTCCGCC (((.(((....))).))) | 55.1 °C | -39 kcal/mol |
| GGGGCACCGAAAGGTCCC (((..(((....)))))) | 53.1 °C | -25.9 kcal/mol |
| GCGCTTCGAAAGAACGC (((.(((....)))))) | 53.1 °C | -32.9 kcal/mol |
| GCACGGGGAAACCCGCAC (..((((....))))..) | 25.2 °C | -9.35 kcal/mol |
